Measured values taken from ChEMBL document CHEMBL4364254 (J Med Chem, 2019).
Active and inactive are the calls of the source. The calls are words filed in the database; no cut-off is given here.

Assays:
Cytochrome P450 2B6 = Cytochrome P450 2B6 (Homo sapiens, UniProt P20813); experiment: Induction of CYP2B6 in human HepaRG cells at 10 uM measured after 24 hrs by qRT-PCR analysis relative to phenobarbital; format: ADME, cell-based; settings: hepatocytes
Summary of the method: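 Cryopreserved HepaRG cells were plated on collagen I in Williams' E medium with GlutaMAX. On day 4 they were treated with 10 μM compound in serum-free induction medium for 24 h at 37 °C; the vehicle was 1% DMSO. Positive controls were omeprazole 50 μM (CYP1A2), phenobarbital 1 mM (CYP2B6) and rifampicin 10 μM (CYP3A4). mRNA was read by TaqMan qPCR with GAPDH as reference, using ΔΔCt, and expressed as % of the positive control.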

[1] = Cmax in C57BL6 mouse plasma at 0.3 mg/kg, po measured at 2 hrs post dose by LC-MS/MS analysis; format: ADME, organism-based; set-up: dose 0.3 mg/kg, route oral
Summary of the method: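 Female C57BL6 mice, 8 weeks old, received a single oral dose of 0.3 mg/kg in 1% NMP/0.3% Tween 80 in 0.5% Na-CMC. […] Maximum observed concentrations are reported; plasma clearance and half-life come from PK analysis.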

[2] = Half life in Sprague-Dawley rat plasma at 1 mg/kg, po by LC-MS/MS analysis; format: ADME, organism-based
Mus musculus = experiment: Anti-hepatosteatosis activity in ethanol-induced C57BL/6 mouse model of hepatic steatosis assessed as reduction in hepatic lipid accumulation at 0.03 to 0.3 mg/kg, po administered once daily via gavage for last 2 weeks of study measured post-last dose by oil red O staining-based light microscopic analysis; format: functional, organism-based
Summary of the method: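 Female C57BL/6J mice (9 weeks old, 19–21 g) were kept on Lieber–DeCarli liquid diet, with ethanol raised from 1 to 5% (v/v) over 15 d and then held for 4 weeks, pair-fed. Dosing was 0.03, 0.1 or 0.3 mg/kg by oral gavage once daily for the last 2 weeks, in 0.5% Na-CMC/1% NMP/0.3% Tween 80. Read-outs were Oil Red O on 10 μm liver sections imaged at 10× and liver weight normalized to brain weight. n = 6–10 per group; t test versus ethanol + vehicle.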

Adenosine receptor A2a = Adenosine receptor A2a (Homo sapiens, UniProt P29274); experiment: Displacement of [3H]CGS21680 from recombinant human adenosine A2A receptor after 120 mins by scintillation counting analysis
[3] = molecular target: Alpha-1A adrenergic receptor (Homo sapiens, UniProt P35348); experiment: Displacement of [3H]prazosin from recombinant human alpha 1A adrenoceptor after 60 mins by scintillation counting analysis
Alpha-1A adrenergic receptor, sequence (P35348 whole entry): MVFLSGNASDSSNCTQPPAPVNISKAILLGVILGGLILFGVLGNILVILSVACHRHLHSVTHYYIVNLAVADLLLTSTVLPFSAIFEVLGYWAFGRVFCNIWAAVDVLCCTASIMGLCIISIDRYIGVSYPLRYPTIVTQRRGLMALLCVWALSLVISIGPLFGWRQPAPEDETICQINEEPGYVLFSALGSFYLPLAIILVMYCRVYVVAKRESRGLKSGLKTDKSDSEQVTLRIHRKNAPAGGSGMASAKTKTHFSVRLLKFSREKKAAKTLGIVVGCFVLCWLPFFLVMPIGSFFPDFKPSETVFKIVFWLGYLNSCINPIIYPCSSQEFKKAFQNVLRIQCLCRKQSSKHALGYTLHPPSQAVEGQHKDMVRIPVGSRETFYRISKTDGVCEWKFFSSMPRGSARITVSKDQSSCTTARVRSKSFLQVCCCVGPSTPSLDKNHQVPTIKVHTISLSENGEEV

Histamine H1 receptor = Histamine H1 receptor (Homo sapiens, UniProt P35367); experiment: Displacement of [3H]pyrilamine from recombinant human H1 receptor after 60 mins by scintillation counting analysis
Histamine H2 receptor = Histamine H2 receptor (Homo sapiens, UniProt P25021); experiment: Displacement of [125I]APT from recombinant human H2 receptor after 120 mins by scintillation counting analysis
Histamine H2 receptor, sequence (P25021 whole entry): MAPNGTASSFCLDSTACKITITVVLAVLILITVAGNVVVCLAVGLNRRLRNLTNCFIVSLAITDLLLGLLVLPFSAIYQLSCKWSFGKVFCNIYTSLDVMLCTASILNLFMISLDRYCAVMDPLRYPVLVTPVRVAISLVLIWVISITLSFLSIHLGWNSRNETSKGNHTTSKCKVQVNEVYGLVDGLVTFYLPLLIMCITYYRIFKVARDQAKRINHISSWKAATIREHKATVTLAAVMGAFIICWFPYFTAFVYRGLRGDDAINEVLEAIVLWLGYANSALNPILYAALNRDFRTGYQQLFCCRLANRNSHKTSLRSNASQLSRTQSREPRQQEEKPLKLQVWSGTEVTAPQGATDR

[4] = molecular target: Muscarinic acetylcholine receptor M2 (Homo sapiens, UniProt P08172); experiment: Displacement of [3H]AF-DX 384 from recombinant human M2 receptor after 60 mins by scintillation counting analysis
Muscarinic acetylcholine receptor M2, sequence (P08172 whole entry): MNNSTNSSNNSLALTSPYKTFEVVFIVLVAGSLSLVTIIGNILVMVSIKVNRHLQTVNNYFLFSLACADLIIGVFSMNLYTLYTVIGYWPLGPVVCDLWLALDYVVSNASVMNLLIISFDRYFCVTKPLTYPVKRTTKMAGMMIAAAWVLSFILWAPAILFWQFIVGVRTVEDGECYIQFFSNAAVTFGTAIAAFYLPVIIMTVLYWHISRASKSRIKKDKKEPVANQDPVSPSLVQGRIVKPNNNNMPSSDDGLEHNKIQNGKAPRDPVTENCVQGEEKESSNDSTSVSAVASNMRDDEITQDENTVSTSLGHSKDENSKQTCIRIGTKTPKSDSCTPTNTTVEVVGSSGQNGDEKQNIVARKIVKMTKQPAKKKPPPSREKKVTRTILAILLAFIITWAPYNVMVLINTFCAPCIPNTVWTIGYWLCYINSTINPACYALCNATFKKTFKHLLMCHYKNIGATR

[5] = molecular target: Muscarinic acetylcholine receptor M3 (Homo sapiens, UniProt P20309); experiment: Displacement of [3H]4-DAMP from recombinant human M3 receptor after 60 mins by scintillation counting analysis
[6] = molecular target: Kappa-type opioid receptor (Homo sapiens, UniProt P41145); experiment: Displacement of [3H]U69593 from recombinant human KOR after 60 mins by scintillation counting analysis
Kappa-type opioid receptor, sequence (P41145 whole entry): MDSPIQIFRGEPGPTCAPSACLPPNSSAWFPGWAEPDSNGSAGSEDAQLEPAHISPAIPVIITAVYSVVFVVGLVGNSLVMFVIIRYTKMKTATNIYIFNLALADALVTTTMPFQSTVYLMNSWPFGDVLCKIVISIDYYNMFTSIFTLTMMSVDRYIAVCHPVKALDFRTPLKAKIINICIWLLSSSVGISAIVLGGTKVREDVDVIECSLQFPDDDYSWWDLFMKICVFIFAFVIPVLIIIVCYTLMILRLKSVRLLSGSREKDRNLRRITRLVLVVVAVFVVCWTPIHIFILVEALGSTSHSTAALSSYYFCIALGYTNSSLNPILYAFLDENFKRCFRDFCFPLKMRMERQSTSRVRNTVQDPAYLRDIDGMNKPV

Mu-type opioid receptor = Mu-type opioid receptor (Homo sapiens, UniProt P35372); experiment: Displacement of [3H]DAMGO from recombinant human MOR after 120 mins by scintillation counting analysis
[7] = molecular target: 5-hydroxytryptamine receptor 2A (Homo sapiens, UniProt P28223); experiment: Displacement of [125I](+/-)DOI from recombinant human 5HT2A receptor after 60 mins by scintillation counting analysis
5-hydroxytryptamine receptor 2A, sequence (P28223 whole entry): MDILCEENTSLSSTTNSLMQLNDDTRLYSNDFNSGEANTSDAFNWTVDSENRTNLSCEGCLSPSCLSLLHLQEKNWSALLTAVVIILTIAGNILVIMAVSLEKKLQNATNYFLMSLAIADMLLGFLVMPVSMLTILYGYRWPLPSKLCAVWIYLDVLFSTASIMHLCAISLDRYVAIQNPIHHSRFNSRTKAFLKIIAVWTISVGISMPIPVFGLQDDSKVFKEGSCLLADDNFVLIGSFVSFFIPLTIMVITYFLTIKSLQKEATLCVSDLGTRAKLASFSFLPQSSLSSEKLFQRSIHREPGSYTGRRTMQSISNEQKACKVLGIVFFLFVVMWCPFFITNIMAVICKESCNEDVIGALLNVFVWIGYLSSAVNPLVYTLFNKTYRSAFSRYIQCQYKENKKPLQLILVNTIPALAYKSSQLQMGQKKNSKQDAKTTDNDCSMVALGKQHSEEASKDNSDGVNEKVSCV

[8] = molecular target: Sodium-dependent noradrenaline transporter (Homo sapiens, UniProt P23975); experiment: Displacement of [3H]nisoxetine from recombinant human norepinephrine transporter after 120 mins by scintillation counting analysis
Sodium-dependent noradrenaline transporter, sequence (P23975 whole entry): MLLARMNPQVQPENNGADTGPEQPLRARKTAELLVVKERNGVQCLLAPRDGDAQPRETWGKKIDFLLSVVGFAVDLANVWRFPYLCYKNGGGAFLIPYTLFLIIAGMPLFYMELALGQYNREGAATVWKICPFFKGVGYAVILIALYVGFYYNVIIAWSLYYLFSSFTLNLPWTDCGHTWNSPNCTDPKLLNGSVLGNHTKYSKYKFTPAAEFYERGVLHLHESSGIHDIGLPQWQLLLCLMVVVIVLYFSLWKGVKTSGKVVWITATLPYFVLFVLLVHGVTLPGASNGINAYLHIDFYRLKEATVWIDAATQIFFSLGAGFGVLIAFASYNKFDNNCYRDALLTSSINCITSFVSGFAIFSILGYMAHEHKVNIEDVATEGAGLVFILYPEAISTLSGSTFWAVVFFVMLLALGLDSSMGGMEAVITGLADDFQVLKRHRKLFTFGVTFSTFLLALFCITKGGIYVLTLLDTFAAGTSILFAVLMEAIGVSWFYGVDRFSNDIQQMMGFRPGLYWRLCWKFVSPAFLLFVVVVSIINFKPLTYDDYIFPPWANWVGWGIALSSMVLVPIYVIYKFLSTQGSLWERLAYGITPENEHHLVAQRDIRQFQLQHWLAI

[9] = molecular target: Sodium-dependent serotonin transporter (Homo sapiens, UniProt P31645); experiment: Displacement of [3H]imipramine from recombinant human serotonin transporter after 120 mins by scintillation counting analysis
Glutamate NMDA receptor = experiment: Displacement of [3H]CGP 39653 from rat brain NMDA receptor after 60 mins by scintillation counting analysis
[10] = molecular target: Neuronal acetylcholine receptor; alpha4/beta2 (Homo sapiens, UniProt P17787+P43681); experiment: Displacement of [3H]cytisine from recombinant human alpha4beta2 nAChR after 120 mins by scintillation counting analysis; format: protein-complex assay
[11] = molecular target: 5-hydroxytryptamine receptor 3A (Homo sapiens, UniProt P46098); experiment: Displacement of [3H]BRL43694 from recombinant human 5HT3 receptor after 120 mins by scintillation counting analysis
5-hydroxytryptamine receptor 3A, sequence (P46098 whole entry): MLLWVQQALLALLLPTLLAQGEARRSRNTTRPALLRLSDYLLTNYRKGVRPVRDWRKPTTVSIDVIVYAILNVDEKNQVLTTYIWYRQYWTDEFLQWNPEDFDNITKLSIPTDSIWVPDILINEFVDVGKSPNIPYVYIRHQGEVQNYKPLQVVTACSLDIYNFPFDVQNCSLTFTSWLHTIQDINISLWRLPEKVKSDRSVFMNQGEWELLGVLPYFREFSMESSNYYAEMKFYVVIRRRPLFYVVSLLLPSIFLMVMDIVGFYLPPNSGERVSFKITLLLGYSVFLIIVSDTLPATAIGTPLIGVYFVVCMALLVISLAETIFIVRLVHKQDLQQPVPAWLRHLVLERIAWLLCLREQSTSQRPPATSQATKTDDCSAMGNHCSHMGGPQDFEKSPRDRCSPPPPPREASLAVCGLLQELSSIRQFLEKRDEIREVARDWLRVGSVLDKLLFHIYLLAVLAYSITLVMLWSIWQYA

[12] = Displacement of [3H]batrachotoxinin from rat brain voltage-gated sodium ion channel site 2 after 60 mins by scintillation counting analysis
[13] = molecular target: Prostaglandin G/H synthase 2 (Homo sapiens, UniProt P35354); experiment: Activity at human recombinant COX2 using arachidonic acid as substrate measured after 5 mins by ADHP reagent based fluorescence assay
Prostaglandin G/H synthase 2, sequence (P35354 whole entry): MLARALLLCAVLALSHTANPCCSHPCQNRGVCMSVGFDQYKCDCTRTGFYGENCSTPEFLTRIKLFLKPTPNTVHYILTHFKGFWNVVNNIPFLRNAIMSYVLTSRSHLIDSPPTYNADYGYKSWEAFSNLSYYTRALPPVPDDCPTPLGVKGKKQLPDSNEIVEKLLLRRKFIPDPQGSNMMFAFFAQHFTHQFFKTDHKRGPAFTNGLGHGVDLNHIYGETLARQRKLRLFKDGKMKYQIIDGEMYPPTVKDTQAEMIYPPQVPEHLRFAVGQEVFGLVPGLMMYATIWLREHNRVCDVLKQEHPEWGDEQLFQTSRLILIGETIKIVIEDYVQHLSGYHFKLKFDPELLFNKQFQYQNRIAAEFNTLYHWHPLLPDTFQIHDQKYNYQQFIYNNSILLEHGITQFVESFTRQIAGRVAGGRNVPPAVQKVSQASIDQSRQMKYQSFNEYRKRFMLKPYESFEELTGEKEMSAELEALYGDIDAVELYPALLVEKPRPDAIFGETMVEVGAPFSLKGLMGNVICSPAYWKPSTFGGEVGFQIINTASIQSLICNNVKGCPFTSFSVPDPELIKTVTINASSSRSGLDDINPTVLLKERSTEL

[14] = molecular target: Amine oxidase [flavin-containing] A (Rattus norvegicus, UniProt P21396); experiment: Displacement of [3H]Ro41-1049 from rat brain MAOA after 60 mins by scintillation counting analysis
[15] = molecular target: cGMP-inhibited 3',5'-cyclic phosphodiesterase 3A (Homo sapiens, UniProt Q14432); experiment: Activity at human recombinant PDE3A using [3H]cAMP as substrate measured after 15 mins by scintillation counting analysis
cGMP-inhibited 3',5'-cyclic phosphodiesterase 3A, sequence (Q14432 whole entry): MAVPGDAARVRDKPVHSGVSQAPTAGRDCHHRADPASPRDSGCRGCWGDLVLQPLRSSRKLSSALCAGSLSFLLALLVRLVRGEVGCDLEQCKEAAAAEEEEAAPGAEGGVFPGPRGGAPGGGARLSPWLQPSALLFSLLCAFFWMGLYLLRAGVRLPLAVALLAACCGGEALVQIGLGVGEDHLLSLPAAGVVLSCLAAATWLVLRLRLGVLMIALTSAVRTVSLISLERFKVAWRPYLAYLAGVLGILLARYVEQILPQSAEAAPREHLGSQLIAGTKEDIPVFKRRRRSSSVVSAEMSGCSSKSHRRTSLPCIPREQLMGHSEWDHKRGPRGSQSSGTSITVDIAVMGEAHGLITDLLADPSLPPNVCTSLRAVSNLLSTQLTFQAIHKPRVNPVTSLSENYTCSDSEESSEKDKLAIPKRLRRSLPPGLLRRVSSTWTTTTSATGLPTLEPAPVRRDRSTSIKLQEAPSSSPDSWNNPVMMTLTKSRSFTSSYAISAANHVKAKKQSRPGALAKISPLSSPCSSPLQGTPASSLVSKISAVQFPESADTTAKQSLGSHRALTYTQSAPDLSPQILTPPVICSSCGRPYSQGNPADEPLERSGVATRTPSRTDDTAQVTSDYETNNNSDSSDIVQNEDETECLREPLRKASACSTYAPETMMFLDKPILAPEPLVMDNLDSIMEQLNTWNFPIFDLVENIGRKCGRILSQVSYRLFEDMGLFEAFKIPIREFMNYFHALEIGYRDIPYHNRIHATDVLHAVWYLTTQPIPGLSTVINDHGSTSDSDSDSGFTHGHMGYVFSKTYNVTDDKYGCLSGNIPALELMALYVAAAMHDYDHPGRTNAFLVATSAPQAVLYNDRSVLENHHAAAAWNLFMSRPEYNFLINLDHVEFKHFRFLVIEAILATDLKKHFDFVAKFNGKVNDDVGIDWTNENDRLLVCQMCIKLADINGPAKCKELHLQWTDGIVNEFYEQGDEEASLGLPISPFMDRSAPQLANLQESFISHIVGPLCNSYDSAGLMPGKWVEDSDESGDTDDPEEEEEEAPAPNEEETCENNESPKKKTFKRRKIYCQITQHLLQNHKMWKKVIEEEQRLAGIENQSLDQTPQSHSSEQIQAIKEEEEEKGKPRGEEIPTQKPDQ

[16] = molecular target: 3',5'-cyclic-AMP phosphodiesterase 4D (Homo sapiens, UniProt Q08499); experiment: Activity at human recombinant PDE4D2 using [3H]cAMP as substrate measured after 20 mins by scintillation counting analysis

For O=C(Nc1ccc(OC(F)F)nc1)NC1CCN(c2ncnc3c2nc(-c2ccccc2Cl)n3-c2ccc(Cl)cc2)CC1, which Activity (Cytochrome P450 2B6) is on record?
The Activity was under 10%.

And the Cmax [1]?
The Cmax was 940 ng/mL.

And the half-life [2]?
Its half-life is 9.9 h.

And the Activity (Mus musculus)?
The Activity was “Active”.

And the EC50 (Adenosine receptor A2a)?
Its EC50 is over 10 µM.

And the IC50 (Adenosine receptor A2a)?
Its IC50 is over 10 µM.

And the EC50 [3]?
Its EC50 is over 10 µM.

What about the IC50 [3] of the same molecule?
Its IC50 is over 10 µM.

And the EC50 (Histamine H1 receptor)?
The EC50 was over 10 µM.

What about the IC50 (Histamine H1 receptor) of the same molecule?
Its IC50 is over 10 µM.

What about the EC50 (Histamine H2 receptor) of the same molecule?
The EC50 was over 10 µM.

What about the IC50 (Histamine H2 receptor) of the same molecule?
Its IC50 is over 10 µM.

And the EC50 [4]?
The EC50 was over 10 µM.

What about the IC50 [4] of the same molecule?
Its IC50 is over 10 µM.

What about the EC50 [5] of the same molecule?
The EC50 was over 10 µM.

What about the IC50 [5] of the same molecule?
The IC50 was over 10 µM.

What about the EC50 [6] of the same molecule?
The EC50 was over 10 µM.

What about the IC50 [6] of the same molecule?
Its IC50 is over 10 µM.

What about the EC50 (Mu-type opioid receptor) of the same molecule?
The EC50 was over 10 µM.

And the IC50 (Mu-type opioid receptor)?
The IC50 was over 10 µM.

What about the EC50 [7] of the same molecule?
Its EC50 is over 10 µM.

And the IC50 [7]?
The IC50 was over 10 µM.

And the EC50 [8]?
The EC50 was over 10 µM.

What about the IC50 [8] of the same molecule?
The IC50 was over 10 µM.

And the EC50 [9]?
Its EC50 is over 10 µM.

And the IC50 [9]?
Its IC50 is over 10 µM.

What about the EC50 (Glutamate NMDA receptor) of the same molecule?
The EC50 was over 10 µM.

And the IC50 (Glutamate NMDA receptor)?
Its IC50 is over 10 µM.

And the EC50 [10]?
Its EC50 is over 10 µM.

What about the IC50 [10] of the same molecule?
Its IC50 is over 10 µM.

What about the EC50 [11] of the same molecule?
Its EC50 is over 10 µM.

And the IC50 [11]?
The IC50 was over 10 µM.

What about the EC50 [12] of the same molecule?
Its EC50 is over 10 µM.

What about the IC50 [12] of the same molecule?
The IC50 was over 10 µM.

And the EC50 [13]?
The EC50 was over 10 µM.

What about the IC50 [13] of the same molecule?
The IC50 was over 10 µM.

And the EC50 [14]?
The EC50 was over 10 µM.

What about the IC50 [14] of the same molecule?
The IC50 was over 10 µM.

What about the EC50 [15] of the same molecule?
Its EC50 is over 10 µM.

What about the IC50 [15] of the same molecule?
The IC50 was over 10 µM.

What about the EC50 [16] of the same molecule?
Its EC50 is over 10 µM.

And the IC50 [16]?
The IC50 was over 10 µM.
